Source: PubChem
TNAP act mid DEA: human TNAP enzyme activators, primary screen, biochemical, luminescent, intermediate phosphate acceptor level; purified TNAP, CDP-star luminescence, 100 mM DEA, 30 min; stronger effect = higher value; scale: 0 levamisole-inhibited, 1 vehicle-only enzyme; 64,000 tested, under 10 active; activation factor at 20 µM;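 active = activation factor of at least 2 at 20 µM, relative to controls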
Target sequence (P05186 whole entry, looked up): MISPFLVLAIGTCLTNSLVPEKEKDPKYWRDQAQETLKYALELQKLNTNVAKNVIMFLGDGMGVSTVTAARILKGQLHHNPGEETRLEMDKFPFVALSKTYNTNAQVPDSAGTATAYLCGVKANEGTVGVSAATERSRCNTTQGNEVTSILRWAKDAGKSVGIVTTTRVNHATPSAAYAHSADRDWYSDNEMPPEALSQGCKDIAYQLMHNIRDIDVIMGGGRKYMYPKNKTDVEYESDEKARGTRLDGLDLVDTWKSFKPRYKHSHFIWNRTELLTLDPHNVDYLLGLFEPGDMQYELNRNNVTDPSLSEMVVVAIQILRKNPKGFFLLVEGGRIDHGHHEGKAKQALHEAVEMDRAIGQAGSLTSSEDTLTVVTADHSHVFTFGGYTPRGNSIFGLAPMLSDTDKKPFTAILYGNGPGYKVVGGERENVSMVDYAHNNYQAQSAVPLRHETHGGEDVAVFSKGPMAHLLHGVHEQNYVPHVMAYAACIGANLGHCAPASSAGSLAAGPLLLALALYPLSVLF
MMP-13 inhibitor: human MMP13 inhibitors, primary screen, biochemical, FRET peptide cleavage. Collagenase 3 (Homo sapiens), P45452. MMP-13 fTHP FRET cleavage, Mca fluorescence. inhibition, % at 4 µM. actives 0.07% (n = 65,000). AID 570, 2006;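 active = inhibition above the mean of compound-free control plate wells plus 3 SD, cut at about 14% in these data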
Ec RNAP inh: E. coli RNAP inhibitors, biochemical; DNA-directed RNA polymerase subunit beta (Escherichia coli (strain K12)), P0A8V2; E. coli RNA polymerase, fluorescence transcription assay; inhibition, %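 (tested at 10 µM)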; actives 0.2% (n = 62,000); AID 559, 2006; in the data active = inhibition above about 20%
AP ELISA ortho: alternative complement pathway inhibitors, primary screen, biochemical, ELISA, human serum, orthogonally pooled compounds; actives 0.08% (n = 62,000); LPS-coated ELISA, C3 deposition; tested in compound mixtures; AID 1235, 2008; inhibition, % at 5 µM;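 active = inhibition above 30% in each of the two pooled mixtures holding the compound, so the lower value exceeds 30%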
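Test system: human serum alternative complement pathway, C3 deposition on LPS-coated wells; also added: Plate-bound LPS; doses: 5 µM per compound in ten-compound mixtures; schedule: 1 h at 37 °C; detection: Anti-C3 ELISA, OD 450 nm; evaluation: percent inhibition of C3 deposition onto LPS; repeats: two pool placements per compound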
SK-BR-3 tox 24h: SK-BR-3 proliferation inhibitors, primary screen, cell-based, human, 24 h | SK-BR-3 viability, CellTiter-Glo ATP luminescence; stronger effect = lower value | AID 847, 2007 | actives 0.47% (n = 41,000) | viability, % at 10 µM;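 active = viability at or below the median of all test compounds minus 3 SD, in both replicates if run twice, cut at about 45% in these data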
Her2 expr inh: inhibitors of Her2 protein expression, primary screen, SKBR-3 cells, AlphaScreen, 66K library; AID 645, 2007; Receptor tyrosine-protein kinase erbB-2 (Homo sapiens), P04626; SKBR-3 HER2 protein level, 18-24 h; stronger effect = lower value; actives 0.69% (n = 65,000); HER2 level % of control, % at 10 µM;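 active = HER2 level under 5% of the carrier-only control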;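 also: lower value means stronger loss of Her2 protein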
A number is an active result; - = inactive; . = no result shown. A selection: hits, their analogues and other compounds. The true share with any hit is near 1.2%.

SMILES | TNAP act mid DEA | MMP-13 inhibitor | Ec RNAP inh | AP ELISA ortho | SK-BR-3 tox 24h | Her2 expr inh
CC1(C)CC(=O)C2=C(C1)OC(=O)C2(NC(=O)c1cccs1)C(F)(F)F (centres undefined) | - | - | - | - | - | -12
Cc1ccccc1NS(=O)(=O)c1cc(S(C)(=O)=O)ccc1Cl | - | - | - | - | - | -
O=C(Nc1ccccc1)c1ccc2nc(-c3ccco3)c(-c3ccco3)nc2c1 | - | - | - | - | - | -
CCN1/C(=C/C(=O)c2ccco2)Sc2ccccc21 | - | - | - | - | . | -0.5
CN(c1ccccc1)C(c1ccc(F)cc1)c1nnnn1C1CCCC1 (centres undefined) | - | - | - | - | - | -
COC(=O)c1ccc(C2CC(=O)NC3=C2C(=O)CCC3)cc1 (centres undefined) | - | - | - | - | - | -
Cc1c(-c2cccs2)[n+](=O)c2c(n1[O-])CCCCC2 | - | - | - | - | - | -
O=c1[nH]c(N2CCCCC2)nc2c1CCCC2 | - | - | - | - | - | -
Cc1ccc(S(=O)(=O)N2CCOCC2)cc1C(=O)NCc1cn2ccsc2n1 | - | - | - | - | . | -
COc1ccccc1NC(=O)C1=C(C)NC(=O)NC1c1cccc(OC)c1OC (centres undefined) | - | - | - | - | - | -
CCc1ccc(O)c(N=Cc2ccccc2O)c1 | - | - | 27 | - | . | -
COc1ccc(S(=O)(=O)Nc2ccc(O)c3ccccc23)cc1 | - | - | 24 | - | . | 3.4
CC(C)Oc1ccc(C2CC(=O)NC3=C2C(=O)CCC3)cc1 (centres undefined) | - | - | 22 | - | - | -
CN1/C(=C\C(=O)c2ccco2)C(C)(C)c2ccccc21 | - | - | - | - | . | -
C#CCOC(=O)c1ccccc1C(=O)OCC#C | - | - | - | - | - | -22
COC(=O)C(C#N)c1nc2ccccc2nc1N1CCN(Cc2ccc3c(c2)OCO3)CC1 (centres undefined) | - | - | - | - | - | -
Cc1csc(NC(=O)CSc2nnc(-c3ccoc3C)n2Cc2ccco2)n1 | - | - | - | - | - | -
CCCCOC(=O)C(C#N)c1nc2ccccc2nc1N1CCN(Cc2ccc3c(c2)OCO3)CC1 (centres undefined) | - | - | - | - | - | -55
COc1ccccc1OCc1nc(Cc2ccc(Cl)cc2)no1 | - | - | - | - | - | -
Cc1cc2c(cc(C(=O)OCC(=O)NCc3cccs3)n2C(C)C)o1 | - | - | - | - | - | -
CCOc1ccccc1NC(=O)C1=C(C)NC(=O)NC1c1cccc(OC)c1OC (centres undefined) | - | - | - | - | 23 | -
CN(C)c1nc(Oc2ccc(=O)[nH]n2)nc(N2CCCCC2)n1 | - | - | - | - | - | -
COc1ccc2sc(NC(=O)CC(C)C)nc2c1 | - | - | - | - | - | -19
CC1CC(C)(C)Nc2ccc(OC(=O)c3ccco3)cc21 (centres undefined) | - | - | - | - | 20 | -31
CC(C)CC(C(=O)NCc1ccccn1)N1C(=O)c2ccccc2C1=O (centres undefined) | - | - | - | - | . | -
SMILES | TNAP act mid DEA | MMP-13 inhibitor | Ec RNAP inh | AP ELISA ortho | SK-BR-3 tox 24h | Her2 expr inh
O=C(Nc1ccncc1)C1(c2ccccc2)CCCC1 | - | - | - | 39 | - | -
O=C(CN(Cc1ccco1)C(=O)CNS(=O)(=O)c1ccc(F)cc1)NCc1ccc(F)cc1 | 6.1 | - | - | - | . | -
CCN1CCCC1CNC(=O)c1cc(NC(C)=O)c(N(C)C)cc1OC (centres undefined) | - | - | - | - | - | -
COC1(c2cc(-c3ccccc3)nc(N)n2)CCCCC1 | - | - | - | - | . | -
O=c1[nH]n(-c2cccc3cccnc23)c(=O)c2ccccc12 | - | - | - | - | - | -
Cc1cc(O)ccc1Nc1nc2ccccc2nc1Nc1ccc(O)cc1C | - | - | - | - | . | -
Cc1cc(NS(=O)(=O)c2ccccc2)c(C)c(Cl)c1O | - | - | 21 | - | - | -
O=C1CCC(C(=O)NC2(C(=O)NC3CCCCC3)CCCCC2)N1 (centres undefined) | - | - | - | - | 28 | -
COc1ccccc1NC(=O)c1sc2nc(-c3ccco3)ccc2c1N | - | - | - | - | - | -0.3
COc1ccc(S(=O)(=O)Nc2ccccc2C(F)(F)F)cc1 | - | - | - | - | . | -
COc1cccc(-n2c(SCC(=O)O)nnc2-c2cccnc2)c1 | - | - | - | - | - | -18
COCCNC(=O)c1ccccc1NC(=O)c1ccc(OC)c(OC)c1 | - | - | - | - | - | -
COC(=O)C1Cc2c([nH]c3ccccc23)CN1 (centres undefined) | - | - | - | - | - | -19
CN(Cc1ccccc1)c1nc2c(c(=O)[nH]c(=O)n2C)n1CCOc1ccccc1 | - | - | - | - | - | -
c1ccc(N2CCN(c3ccccc3)C2c2cccs2)cc1 | - | - | - | - | . | .
O=C(CN(Cc1ccco1)C(=O)CNS(=O)(=O)c1ccccc1)NCc1ccc(F)cc1 | - | - | - | - | . | -
CCOc1cc(S(=O)(=O)NCCc2cccc(C)c2)c(OCC)cc1-n1cnnn1 | - | - | - | - | - | 3.6
CC(O)CCc1nc2ccc(C(=O)O)cc2[nH]1 (centres undefined) | - | - | - | - | - | -19
CCOc1cc(C(=O)NCCOC)ccc1OC | - | - | - | - | - | -8.0
Cc1ccc(N(Cc2ccco2)C(=O)c2cccc(S(=O)(=O)N(C)C)c2)cc1 | - | - | - | - | . | -
CCOC(=O)C1CCCN(c2nc3ccccc3nc2C(C#N)C(=O)OCC)C1 (centres undefined) | - | 14 | . | - | . | -
Nc1c(C(=O)Nc2ccccc2)sc2nc(-c3ccco3)ccc12 | - | - | - | - | - | -5.4
O=C(c1ccco1)N(Cc1ccco1)c1ccc(O)cc1 | - | - | - | - | - | -16
CC(C)(CSc1nncn1N)NS(=O)(=O)c1ccc(Cl)cc1 | - | - | - | - | - | -
COc1ccccc1NC(=O)c1oc2ccccc2c1NC(=O)c1ccco1 | - | - | - | - | . | -
O=C(Nc1ccc(Cl)cc1)Nc1ccc2c(c1)N1CCN=C1S2 | - | - | . | - | - | -8.2
CCOC(=O)C1CCCN(c2nc3ccccc3nc2C(C#N)C(=O)OC(C)COC)C1 (centres undefined) | - | - | 21 | - | - | -
Cc1ccc(N(C(=O)C2CCC(=O)N2)C2(C(=O)NC3CCCCC3)CCCCC2)cc1 (centres undefined) | - | - | - | - | - | -
